Measured values gathered from unrelated publications.

Nc1ccc(-c2nsc(=O)o2)cc1  kinact/KI (Proteasome Macropain subunit MB1 (PSMB5, Homo sapiens, UniProt P28074); enzyme activity, inhibitor): 8.6 M⁻¹ s⁻¹
Cn1cc(-c2cc(F)cc(N3CCn4c(cc5c4CCCC5)C3=O)c2CO)cc(Nc2ccc(N3CCN(C4COC4)CC3)cn2)c1=O  inhibition (Muscle, skeletal receptor tyrosine-protein kinase (MUSK, Homo sapiens, UniProt O15146); enzyme activity, inhibitor; 0.1 µM): 17%
Cc1nn(C)cc1-c1nc2c(N3CCN(Cc4ccc(Cl)cc4)CC3)c(Cl)cnc2[nH]1  remaining binding (Serine/threonine-protein kinase Nek5 (NEK5, Homo sapiens, UniProt Q6P3R8); binding, competition with immobilised ligand; 1 µM): 23%
COc1ccc(S(=O)(=O)N2CCCCC2)cc1C  inhibition (Vasopressin V2 receptor (AVPR2, Homo sapiens, UniProt P30518); ligand displacement, radioligand; 10 µM): < 30%
CCN(CC)CCCC[C@H](NC(=O)[C@H](CC(C)C)NC(=O)[C@H](C)NC(=O)[C@H](Cc1ccccc1)NC(=O)c1ccc(C(C)(C)C)cc1)C(=O)N[C@@H](CO)C(=O)OC  ΔTm (Nucleosome-remodeling factor subunit BPTF (BPTF, Homo sapiens, UniProt Q12830); thermal stability, DSF; 25 µM): 0 °C
Brc1cc2c(N3CCNCC3)nccn2c1  ΔTm (Beta-secretase 1 (BACE1, Homo sapiens, UniProt P56817); thermal stability, DSF; 2.1 mM, pH 5.4): -0.27 °C
COc1ncccc1-c1cnn2ccc(N3CCN(C(=O)OC(C)C)CC3)nc12  remaining binding (Ribosomal protein S6 kinase alpha-2, C-terminal kinase domain (RPS6KA2, Homo sapiens, UniProt Q15349); binding, competition with immobilised ligand; 1 µM): 83%
Cn1cc(-c2cccc(N3CCc4c(sc5c4CC(C)(C)C5)C3=O)c2CO)cc(Nc2ccncn2)c1=O  inhibition (PAS domain-containing serine/threonine-protein kinase (PASK, Homo sapiens, UniProt Q96RG2); enzyme activity, inhibitor; 1 µM): 21%
Nc1ncc(-c2nc(N3CCOCC3)nc(N3CCOCC3)n2)c(C(F)F)n1  remaining binding (Epidermal growth factor receptor (EGFR, Homo sapiens, UniProt P00533, G719C); cell-free assay, competition with immobilised ligand; 10 µM): 56%
C#Cc1n[nH]c2c(-c3cn([C@@H](C)c4ccccn4)c(=O)[nH]c3=O)cc(F)cc12  inhibition (Serine/threonine-protein kinase B-raf (BRAF, Homo sapiens, UniProt P15056); enzyme activity, inhibitor; 0.1 µM): -0.3%
O=C(Nc1cccnn1)N1CCN([C@@H]2CCOc3cc(C(F)(F)F)ccc32)CC1  inhibition (Melanocortin receptor 3 (MC3R, Homo sapiens, UniProt P41968); cell-free assay; 20 µM): 13%
